# Shown are actives, neighbours in structure and some others; about 2.4% of the full set was active somewhere.
# ANO1 block: TMEM16A chloride channel inhibitors, primary screen, cell-based, HTS. Anoctamin-1 (Mus musculus), Q8BHY3. HEK293 TMEM16A/YFP iodide influx fluorescence, ionomycin. normalized B-score (activity score, 25-100; higher = stronger inhibition) at 10 µM. 310,000 tested, 1.2% active. AID 588511, 2011;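 active means ratio plate-corrected score three or more library SD toward inhibition, starting fluorescence score within five deviations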;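 further: score derived from kinetic fluorescence span divided by baseline fluorescence per well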
# Target sequence (Q8BHY3 whole entry, looked up): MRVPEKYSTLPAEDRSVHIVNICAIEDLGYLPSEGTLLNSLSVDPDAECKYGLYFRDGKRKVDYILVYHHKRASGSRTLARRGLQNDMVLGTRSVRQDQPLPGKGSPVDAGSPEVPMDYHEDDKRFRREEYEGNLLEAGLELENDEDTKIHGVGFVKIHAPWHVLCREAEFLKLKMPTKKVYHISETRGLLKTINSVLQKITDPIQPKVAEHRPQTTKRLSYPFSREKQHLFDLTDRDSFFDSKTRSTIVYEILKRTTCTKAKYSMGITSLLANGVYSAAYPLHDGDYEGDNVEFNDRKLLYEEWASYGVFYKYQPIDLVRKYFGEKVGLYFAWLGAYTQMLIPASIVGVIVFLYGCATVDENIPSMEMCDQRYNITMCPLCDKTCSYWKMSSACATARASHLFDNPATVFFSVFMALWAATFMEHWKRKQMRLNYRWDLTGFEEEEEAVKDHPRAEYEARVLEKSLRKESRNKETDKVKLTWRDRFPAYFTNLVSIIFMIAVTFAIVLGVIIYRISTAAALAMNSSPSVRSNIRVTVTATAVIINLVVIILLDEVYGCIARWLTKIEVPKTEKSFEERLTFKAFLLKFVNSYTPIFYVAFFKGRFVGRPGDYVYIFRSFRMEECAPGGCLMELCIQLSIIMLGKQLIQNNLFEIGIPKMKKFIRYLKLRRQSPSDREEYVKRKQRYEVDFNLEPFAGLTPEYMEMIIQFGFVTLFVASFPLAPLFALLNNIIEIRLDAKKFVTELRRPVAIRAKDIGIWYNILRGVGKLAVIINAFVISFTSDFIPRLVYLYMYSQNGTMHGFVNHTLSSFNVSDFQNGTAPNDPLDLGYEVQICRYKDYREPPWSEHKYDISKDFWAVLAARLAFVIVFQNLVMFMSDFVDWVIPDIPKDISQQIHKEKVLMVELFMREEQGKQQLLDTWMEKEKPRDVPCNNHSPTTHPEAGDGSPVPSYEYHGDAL
# Apaf-1 inh: inhibitors of human Apaf-1 apoptosome, primary screen, biochemical, DEVD-Rh110 fluorescence, uHTS; Apoptotic protease-activating factor 1 (Homo sapiens), O14727; reconstituted apoptosome caspase-3 activity; inhibition, % at 20 µM; 330,000 tested, 0.71% active; AID 489030, 2010; active means inhibition of at least 40% at 20 µM;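 further: plate controls were DMSO wells for no effect and DEVD-CHO caspase inhibitor wells for full effect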
#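 System: Apoptosome proteins | Medium: Hepes pH 7.5 with detergent and BSA | Also added: Cytochrome c trigger plus (Z-DEVD)2-Rh110 caspase-3 substrate | Incubation: 30 min compound preincubation, 50 min activation, room temperature | Detection: Rhodamine 110 fluorescence at Ex 480/Em 540 nm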
# TMEM16A act: TMEM16A chloride channel activators or potentiators, primary screen, cell-based, HTS; HEK293 TMEM16A/YFP-H148Q/I152L, iodide quench fluorescence; hits give low values; B-score at 10 µM; 340,000 tested, 0.3% active; AID 623877, 2012;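 active means fluorescence-ratio B-score plate-corrected deviation score at least 3 library SD below zero, with starting fluorescence score within 5 deviations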;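 further: channel opened by trigger with iodide after compound preincubation; score built on the fluorescence ratio of max minus min over baseline; more negative score means more quench and so TMEM16A activation or potentiation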
# FID counter: compounds displacing fluorescent DNA intercalator, primary screen, artefact control for HCV NS3 helicase inhibitor project, biochemical, FID fluorescence. DNA fluorescent intercalator displacement. inhibition, % at 7.9 µM. 290,000 tested, 0.17% active; in the data active means inhibition above about 37%;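 further: 0% = vehicle and 100% = reference compound; higher means more ethidium bromide displaced from hairpin DNA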
# UBC13 inh: UBC13 polyubiquitin chain formation inhibitors, primary screen, biochemical, TR-FRET, uHTS; Ubiquitin-conjugating enzyme E2 N (Homo sapiens), P61088; inhibition, % at 20 µM; 330,000 tested, 0.47% active; in the data active means inhibition above about 45%, passing the limit was not always enough; inconclusive means no clear call, values can overlap the other calls
# Casp3 counter: CASP3 inhibitor validation, counterassay for project on UBE2N polyubiquitination blockers, biochemical, one dose | 1,400 tested, 4% active | shares compounds with UBC13 inh | Recombinant caspase-3, Caspase-Glo 3/7 luminescence, 60 min | inhibition, % at 20 µM;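 active means mean inhibition across replicates above about 26%, limit read from the data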;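 further: plate controls were DMSO with caspase-3 for no effect and DMSO wells lacking enzyme for full effect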
# UBC13 confirm: UBC13 polyubiquitination inhibitors, single-point retest, confirmation, biochemical, TR-FRET, single concentration | shares compounds with UBC13 inh | inhibition, % at 10 µM | 1,400 tested, 68% active | AID 488859, 2010; in the data active means inhibition above about 45%; inconclusive means no clear call, values can overlap the other calls
# Numbers without * were called inactive; i = inactive; ? = inconclusive; . = no result given.
SMILES,ANO1 block,Apaf-1 inh,TMEM16A act,FID counter,UBC13 inh,Casp3 counter,UBC13 confirm
C#CCOCCOCCOCCNc1nc(N2CCN(C(=O)[C@H](CCCN=C(N)N)n3cc(C(N)[C@@H](C)CC)nn3)CC2)nc(N2CCN(C(=O)[C@H](CC(N)=O)n3cc([C@@H](N)CC(N)=O)nn3)CC2)n1 (some centres not stated),.,33,i,.,64*,2,51*
CSc1nc(N2CCOCC2)c2c(c1C#N)CCCCC2,i,13,i,-7,53*,1,?
COc1ccccc1N1CCN(C(=O)c2cc(=O)c3ccc(C)cc3o2)CC1,i,8,i,-34,-5,.,.
Cc1ccc(CN2CCC(CNC(=O)c3ccc(NC(=O)C4=CSCCO4)cc3)CC2)cc1,i,-3,-27*,10,72*,-1,96*
COc1ccc(CNC(=O)c2cc(S(=O)(=O)N3CCCCC3)ccc2N2CCOCC2)cc1OC,.,.,i,.,.,.,.
Cc1nn(CC(=O)NCCCN2CCC(Cc3ccccc3)CC2)c(=O)c2cc(-c3ccccc3)nn12,i,16,i,7,93*,2,112*
CCOc1ccc(C(=O)C(C)OC(=O)c2nc(Cl)ccc2Cl)cc1 (configuration not stated),i,12,i,.,47*,-1,72*
O=C(CCc1c[nH]c2ccccc12)NCc1ccco1,i,1,i,8,4,.,.
COc1ccc(CN2C(=O)c3ccccc3C2C(=O)NC2CCCCCC2)c(OC)c1 (configuration not stated),.,.,i,-41,.,.,.
COc1ccccc1NC(=O)COc1ccc(C(=O)NCc2ccccc2)cc1OC,.,12,i,.,70*,-3,75*
COCCNC(=S)Nc1ccc(N2CCCCC2)cc1,i,-8,i,-1,3,.,.
CC(=O)NC(C)c1cc(Cl)c2ccccc2c1O (configuration not stated),.,-2,i,.,63*,5,47*
O[C@@H](c1cc(C(F)(F)F)nc2c(C(F)(F)F)cccc12)[C@H]1CCCCN1,i,52*,i,.,64*,-2,45
CCn1c(=O)c(C(=O)NCCN2CCCCC2)c(O)c2ccccc21,i,0,i,13,48*,1,55*
Cn1c(SCC(=O)c2ccccc2)ncc(C(=O)Nc2ccccc2)c1=O,i,6,i,.,57*,95*,53*
Cc1nc(N)sc1C(=O)N/N=C/c1cccnc1,i,1,i,-14,92*,24,108*
CCOc1ccc(N(C(=O)c2snc(C(N)=O)c2N)C(C(=O)NC2CCCC2)c2ccncc2)cc1 (configuration not stated),i,7,i,-27,36,.,.
COc1ccc(CC(=O)NCC2CCCN(Cc3ccccc3OC)C2)cc1 (configuration not stated),i,-1,i,10,-5,.,.
CCOc1ccc(-c2csc(NC(=O)c3cccc(N4C(=O)CCC4=O)c3)n2)cc1,i,-15,i,-4,58*,-2,?
CCn1c(SCC(=O)Nc2oc(C)c3c(C)n[nH]c(=O)c23)nc2sc(C)c(C)c2c1=O,i,31,i,.,64*,-2,18
Cc1nc(SCC(N)=O)c([N+](=O)[O-])[nH]1,i,-13,i,2,-3,.,.
Cc1ccc([N+](=O)[O-])cc1N=Nc1c(C)[nH]n(C(N)=S)c1=O,i,-2,i,-2,-6,.,.
COc1ccc(N(C(=O)c2snc(C(N)=O)c2N)C(C(=O)NC2CCCC2)c2cccs2)cc1OC (configuration not stated),i,1,i,-44,64*,1,35

# High-throughput results as filed in PubChem BioAssay.
